Measurements as given in ChEMBL document CHEMBL1125285, “Gastrin releasing peptide antagonists with improved potency and stability” (J Med Chem, 1991).
Non-standard residues stand in square brackets, D forms with d. Residues, ends and D or L forms follow the SMILES beside them. *: point of attachment. NHCH(iBu)2 = CC(C)CC(CC(C)C)N*; X1 = CC(C)CCOC[C@H](CC(C)C)N*; X11 = CCCCC[C@@H](CC(C)C)N*; Leu(ol) = CC(C)C[C@H](N)CO; X10 = CCCOC[C@H](CC(C)C)N*; X4 = CCCCCC[C@H](CC(C)C)N*; X12 = CCCC[C@H](CC(C)C)N*; X8 = CCCC[C@@H](CC(C)C)N*; X5 = CCOC[C@H](CC(C)C)N*; X9 = CCC[C@@H](CC(C)C)N*; X3 = COC[C@H](CC(C)C)N*; X6 = CCC[C@H](CC(C)C)N*; X2 = CCCCC(CCCC)N*

Legend:
[1] = molecular target: Gastrin-releasing peptide receptor (Mus musculus, UniProt P21729); assay: Inhibition against Swiss 3T3 murine fibroblast cells.; assay type: functional, cell-based
Gastrin-releasing peptide receptor, sequence (P21729 whole entry): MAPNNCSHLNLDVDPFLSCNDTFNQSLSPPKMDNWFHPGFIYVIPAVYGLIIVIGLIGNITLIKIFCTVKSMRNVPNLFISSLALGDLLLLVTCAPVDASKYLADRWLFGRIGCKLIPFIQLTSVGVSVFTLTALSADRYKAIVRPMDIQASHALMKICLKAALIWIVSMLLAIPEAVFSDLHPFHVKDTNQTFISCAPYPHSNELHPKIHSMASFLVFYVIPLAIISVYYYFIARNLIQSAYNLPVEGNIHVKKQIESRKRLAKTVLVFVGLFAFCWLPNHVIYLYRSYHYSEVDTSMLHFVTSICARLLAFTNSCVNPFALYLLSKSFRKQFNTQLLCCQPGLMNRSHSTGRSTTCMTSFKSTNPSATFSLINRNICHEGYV
How it was run: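 Competitive binding on confluent Swiss 3T3 monolayers grown in DMEM with 10% FBS and 2 mM glutamine. [3H-Phe15]GRP-15-27 amide used at 2 nM final, at 15 °C for 1–2 h. Nonspecific binding defined with excess unlabeled GRP. Run in triplicate in at least two trials; mean IC50 reported.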

[2] = Compound was evaluated for mitogenic stimulation against Swiss 3T3 murine fibroblast cells.; assay type: functional, cell-based, Mus musculus
How it was run: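 Confluent Swiss 3T3 monolayers held in serum-free DMEM for 48 h, then peptide and 23 nM [3H]thymidine added. After 48 h more, cells detached with trypsin/5 mM EDTA and filter-harvested to measure [3H]thymidine uptake. EC50 is the mean of at least two independent experiments.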

Structure (SMILES)	IC50 [1] [nM]	EC50 [2] [nM]
CCOC[C@H](CC(C)C)NC(=O)[C@H](Cc1c[nH]cn1)NC(=O)[C@H](C)NC(=O)[C@@H](NC(=O)[C@H](C)NC(=O)[C@H](Cc1c[nH]c2ccccc12)NC(=O)[C@H](Cc1c[nH]cn1)NC(C)=O)C(C)C	410	
CSCC[C@H](NC(=O)[C@H](CC(C)C)NC(=O)[C@H](Cc1c[nH]cn1)NC(=O)CNC(=O)[C@@H](NC(=O)[C@H](C)NC(=O)[C@H](Cc1c[nH]c2ccccc12)NC(=O)[C@H](Cc1c[nH]cn1)NC(=O)C(C)(C)C)C(C)C)C(N)=O	4.1	0.2
CCOC[C@H](CC(C)C)NC(=O)[C@H](Cc1c[nH]cn1)NC(=O)CNC(=O)[C@@H](NC(=O)[C@H](C)NC(=O)[C@H](Cc1c[nH]c2ccccc12)NC(=O)[C@H](Cc1c[nH]cn1)NC(C)=O)C(C)C (Ac-HWAVGH-X5)	6.2	
CC(=O)N[C@@H](Cc1c[nH]cn1)C(=O)N[C@@H](Cc1c[nH]c2ccccc12)C(=O)N[C@@H](C)C(=O)N[C@H](C(=O)NCC(=O)N[C@@H](Cc1c[nH]cn1)C(=O)NC(CC(C)C)CC(C)C)C(C)C (Ac-HWAVGH-{NHCH(iBu)2})	1.2	
COC[C@H](CC(C)C)NC(=O)[C@H](Cc1c[nH]cn1)NC(=O)CNC(=O)[C@@H](NC(=O)[C@H](C)NC(=O)[C@H](Cc1c[nH]c2ccccc12)NC(=O)[C@H](Cc1c[nH]cn1)NC(C)=O)C(C)C (Ac-HWAVGH-X3)	8.3	
CCOC[C@H](CC(C)C)NC(=O)[C@H](Cc1c[nH]cn1)NC(=O)[C@@H](C)NC(=O)[C@@H](NC(=O)[C@H](C)NC(=O)[C@H](Cc1c[nH]c2ccccc12)NC(=O)[C@H](Cc1c[nH]cn1)NC(C)=O)C(C)C	5	
CCCOC[C@H](CC(C)C)NC(=O)[C@H](Cc1c[nH]cn1)NC(=O)CNC(=O)[C@@H](NC(=O)[C@H](C)NC(=O)[C@H](Cc1c[nH]c2ccccc12)NC(=O)[C@H](Cc1c[nH]cn1)NC(C)=O)C(C)C (Ac-HWAVGH-X10)	3.2	
CCCC[C@@H](CC(C)C)NC(=O)[C@H](Cc1c[nH]cn1)NC(=O)CNC(=O)[C@@H](NC(=O)[C@H](C)NC(=O)[C@H](Cc1c[nH]c2ccccc12)NC(=O)[C@H](Cc1c[nH]cn1)NC(C)=O)C(C)C (Ac-HWAVGH-X8)	2.4	
CCCCC(CCCC)NC(=O)[C@H](Cc1cnc[nH]1)NC(=O)CNC(=O)[C@@H](NC(=O)[C@H](C)NC(=O)[C@H](Cc1c[nH]c2ccccc12)NC(=O)[C@H](Cc1cnc[nH]1)NC(C)=O)C(C)C (Ac-HWAVGH-X2)	3.3	
CC(=O)N[C@@H](Cc1c[nH]cn1)C(=O)N[C@@H](Cc1c[nH]c2ccccc12)C(=O)N[C@@H](C)C(=O)N[C@H](C(=O)NCC(=O)N[C@@H](Cc1c[nH]cn1)C(=O)N[C@H](COCCC(C)C)CC(C)C)C(C)C (Ac-HWAVGH-X1)	11	
CC(=O)N[C@@H](Cc1c[nH]cn1)C(=O)N[C@@H](Cc1c[nH]c2ccccc12)C(=O)N[C@@H](C)C(=O)N[C@H](C(=O)NCC(=O)N[C@@H](Cc1c[nH]cn1)C(=O)N[C@H](CO)CC(C)C)C(C)C (Ac-HWAVGH[Leu(ol)])	81	
CSCC[C@H](NC(=O)[C@H](CC(C)C)NC(=O)[C@H](Cc1c[nH]cn1)NC(=O)CNC(=O)[C@@H](NC(=O)[C@H](C)NC(=O)[C@H](Cc1c[nH]c2ccccc12)NC(=O)[C@H](Cc1c[nH]cn1)NC(C)=O)C(C)C)C(N)=O	1.8	0.2
CCCCC[C@@H](CC(C)C)NC(=O)[C@H](Cc1c[nH]cn1)NC(=O)CNC(=O)[C@@H](NC(=O)[C@H](C)NC(=O)[C@H](Cc1c[nH]c2ccccc12)NC(=O)[C@H](Cc1c[nH]cn1)NC(C)=O)C(C)C (Ac-HWAVGH-X11)	11	
CCCC[C@H](CC(C)C)NC(=O)[C@H](Cc1cnc[nH]1)NC(=O)CNC(=O)[C@@H](NC(=O)[C@H](C)NC(=O)[C@H](Cc1c[nH]c2ccccc12)NC(=O)[C@H](Cc1cnc[nH]1)NC(C)=O)C(C)C (Ac-HWAVGH-X12)	1.4	
CCC[C@@H](CC(C)C)NC(=O)[C@H](Cc1c[nH]cn1)NC(=O)CNC(=O)[C@@H](NC(=O)[C@H](C)NC(=O)[C@H](Cc1c[nH]c2ccccc12)NC(=O)[C@H](Cc1c[nH]cn1)NC(C)=O)C(C)C (Ac-HWAVGH-X9)	4.9	
CSCC[C@H](NC(=O)[C@H](CC(C)C)NC(=O)[C@H](Cc1c[nH]cn1)NC(=O)[C@H](C)NC(=O)[C@@H](NC(=O)[C@H](C)NC(=O)[C@H](Cc1c[nH]c2ccccc12)NC(=O)[C@H](Cc1c[nH]cn1)NC(C)=O)C(C)C)C(N)=O	180	20
CCC[C@H](CC(C)C)NC(=O)[C@H](Cc1cnc[nH]1)NC(=O)CNC(=O)[C@@H](NC(=O)[C@H](C)NC(=O)[C@H](Cc1c[nH]c2ccccc12)NC(=O)[C@H](Cc1cnc[nH]1)NC(C)=O)C(C)C (Ac-HWAVGH-X6)	2.6	
CSCC[C@H](NC(=O)[C@H](CC(C)C)NC(=O)[C@H](Cc1c[nH]cn1)NC(=O)[C@@H](C)NC(=O)[C@@H](NC(=O)[C@H](C)NC(=O)[C@H](Cc1c[nH]c2ccccc12)NC(=O)[C@H](Cc1c[nH]cn1)NC(C)=O)C(C)C)C(N)=O	3.2	0.2
CCCCCC[C@H](CC(C)C)NC(=O)[C@H](Cc1c[nH]cn1)NC(=O)CNC(=O)[C@@H](NC(=O)[C@H](C)NC(=O)[C@H](Cc1c[nH]c2ccccc12)NC(=O)[C@H](Cc1c[nH]cn1)NC(C)=O)C(C)C (Ac-HWAVGH-X4)	2.8	
